Legend:
[1] = biological target: T1, Peroxisome proliferator-activated receptor delta (Homo sapiens, UniProt Q03181); assay: Transactivation of human PPARdelta expressed in monkey CV-1 cells coexpressing TK-PPRE-Luc after 24 hrs by luciferase reporter gene assay; format: cell-based
T1 sequence (Q03181 whole entry): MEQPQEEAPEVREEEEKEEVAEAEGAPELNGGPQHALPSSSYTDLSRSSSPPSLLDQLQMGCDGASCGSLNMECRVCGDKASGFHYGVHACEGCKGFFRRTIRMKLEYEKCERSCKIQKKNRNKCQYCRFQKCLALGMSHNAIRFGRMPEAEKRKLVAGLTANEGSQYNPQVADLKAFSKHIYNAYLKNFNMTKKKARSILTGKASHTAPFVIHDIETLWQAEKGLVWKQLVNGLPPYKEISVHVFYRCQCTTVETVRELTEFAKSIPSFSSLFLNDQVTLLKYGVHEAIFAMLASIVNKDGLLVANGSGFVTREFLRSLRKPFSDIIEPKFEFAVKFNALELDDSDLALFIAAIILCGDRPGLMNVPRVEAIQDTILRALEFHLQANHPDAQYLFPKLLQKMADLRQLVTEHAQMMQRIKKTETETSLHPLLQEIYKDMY
How it was run: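 Agonist activity tested in transiently transfected CV-1 cells by reporter assay. EC50 is the molar concentration giving 50% of the maximal reporter activity.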

[2] = biological target: T2, Peroxisome proliferator-activated receptor alpha (Homo sapiens, UniProt Q07869); assay: Transactivation of human PPARalpha expressed in monkey CV-1 cells coexpressing TK-PPRE-Luc after 24 hrs by luciferase reporter gene assay; format: cell-based
T2 sequence (Q07869 whole entry): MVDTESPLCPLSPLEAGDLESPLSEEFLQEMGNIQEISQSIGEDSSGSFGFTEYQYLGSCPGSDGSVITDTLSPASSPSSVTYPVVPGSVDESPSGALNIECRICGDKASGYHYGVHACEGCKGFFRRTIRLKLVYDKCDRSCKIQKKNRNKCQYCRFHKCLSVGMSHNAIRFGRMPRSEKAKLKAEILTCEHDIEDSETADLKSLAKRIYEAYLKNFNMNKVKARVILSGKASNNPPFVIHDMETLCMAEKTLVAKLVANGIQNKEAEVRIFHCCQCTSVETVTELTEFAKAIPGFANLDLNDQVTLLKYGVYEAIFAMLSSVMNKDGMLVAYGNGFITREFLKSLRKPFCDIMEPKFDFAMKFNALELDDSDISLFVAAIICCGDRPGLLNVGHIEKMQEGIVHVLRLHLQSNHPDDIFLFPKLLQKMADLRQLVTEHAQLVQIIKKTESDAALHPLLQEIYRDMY

[3] = biological target: T3, Peroxisome proliferator-activated receptor gamma (Homo sapiens, UniProt P37231); assay: Transactivation of human PPARgamma expressed in monkey CV-1 cells coexpressing TK-PPRE-Luc after 24 hrs by luciferase reporter gene assay; format: cell-based
T3 sequence (P37231 whole entry): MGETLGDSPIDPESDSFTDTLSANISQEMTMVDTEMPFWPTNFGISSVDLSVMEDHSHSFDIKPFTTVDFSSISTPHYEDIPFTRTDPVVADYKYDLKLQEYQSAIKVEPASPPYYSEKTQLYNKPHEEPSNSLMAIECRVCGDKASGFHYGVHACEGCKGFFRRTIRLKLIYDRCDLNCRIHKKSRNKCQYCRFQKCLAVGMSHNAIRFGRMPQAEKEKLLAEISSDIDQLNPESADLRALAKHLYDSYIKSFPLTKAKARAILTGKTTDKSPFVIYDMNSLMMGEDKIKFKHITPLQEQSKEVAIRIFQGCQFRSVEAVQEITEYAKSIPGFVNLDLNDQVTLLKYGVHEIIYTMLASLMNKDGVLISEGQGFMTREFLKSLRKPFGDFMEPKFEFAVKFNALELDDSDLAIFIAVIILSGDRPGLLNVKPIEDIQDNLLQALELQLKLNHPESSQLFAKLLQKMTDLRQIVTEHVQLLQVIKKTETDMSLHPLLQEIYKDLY

CYP1A2 = biological target: T4, CYP1A2 (Homo sapiens, UniProt P05177); assay: Inhibition of phenacetin O-deethylase activity of CYP1A2 in human liver microsomes at 10 uM preincubated for 5 mins followed by NADPH addition measured after 15 mins by LC-MS/MS analysis; format: ADME; details: probe phenacetin (O-deethylation)
T4 sequence (P05177 whole entry): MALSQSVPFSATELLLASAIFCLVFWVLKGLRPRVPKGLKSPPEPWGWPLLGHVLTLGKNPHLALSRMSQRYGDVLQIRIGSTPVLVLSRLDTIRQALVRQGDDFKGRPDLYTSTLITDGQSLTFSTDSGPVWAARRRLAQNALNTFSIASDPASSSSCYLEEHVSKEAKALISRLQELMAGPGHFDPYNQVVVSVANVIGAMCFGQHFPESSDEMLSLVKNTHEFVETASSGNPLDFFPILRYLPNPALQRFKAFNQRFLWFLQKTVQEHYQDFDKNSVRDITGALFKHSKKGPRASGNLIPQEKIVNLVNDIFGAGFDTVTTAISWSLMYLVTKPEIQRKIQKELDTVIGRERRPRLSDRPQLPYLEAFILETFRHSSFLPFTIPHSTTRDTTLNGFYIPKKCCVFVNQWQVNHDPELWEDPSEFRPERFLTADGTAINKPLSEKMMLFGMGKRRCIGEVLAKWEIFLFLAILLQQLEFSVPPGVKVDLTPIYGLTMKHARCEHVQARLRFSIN
How it was run: (§1)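 Compound incubated with liver microsomes and isotype-specific CYP substrates for 15 min. Activity expressed as percent inhibition relative to incubation without compound. Values are means of duplicates.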

CYP2C9 = CYP2C9 (Homo sapiens, UniProt P11712); assay: Inhibition of tolbutamide 4-hydroxylase activity of CYP2C9 in human liver microsomes at 10 uM preincubated for 5 mins followed by NADPH addition measured after 15 mins by LC-MS/MS analysis; format: ADME; details: probe tolbutamide (4-hydroxylation); how it was run: as §1
CYP2C19 = CYP2C19 (Homo sapiens, UniProt P33261); assay: Inhibition of S-mephenytoin 4-hydroxylase activity of CYP2C19 in human liver microsomes at 10 uM preincubated for 5 mins followed by NADPH addition measured after 15 mins by LC-MS/MS analysis; format: ADME; details: probe S-mephenytoin (4-hydroxylation); how it was run: as §1
CYP2D6 = CYP2D6 (Homo sapiens, UniProt P10635); assay: Inhibition of dextromethorphan O-demethylase activity of CYP2D6 in human liver microsomes at 10 uM preincubated for 5 mins followed by NADPH addition measured after 15 mins by LC-MS/MS analysis; format: ADME; details: probe dextromethorphan (O-demethylation); how it was run: as §1
CYP3A4 = CYP3A4 (Homo sapiens, UniProt P08684); assay: Inhibition of midazolam 1'-hydroxylase activity of CYP3A4 in human liver microsomes at 10 uM preincubated for 5 mins followed by NADPH addition measured after 15 mins by LC-MS/MS analysis; format: ADME; details: probe midazolam (1'-hydroxylation); how it was run: as §1
[4] = Metabolic stability in human liver microsomes assessed as parent compound remaining at 1 uM after 30 mins in presence of NADPH by LC-MS/MS analysis; format: ADME, microsome; details: read-out: Stability
How it was run: (§2)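 Compound incubated with liver microsomes for 30 min. Percentage of parent remaining quantified by LC-MS/MS. Means of duplicate determinations.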

[5] = Metabolic stability in dog liver microsomes assessed as parent compound remaining at 1 uM after 30 mins in presence of NADPH by LC-MS/MS analysis; format: ADME, Canis lupus familiaris, microsome; details: read-out: Stability; how it was run: as §2
[6] = Metabolic stability in rat liver microsomes assessed as parent compound remaining at 1 uM after 30 mins in presence of NADPH by LC-MS/MS analysis; format: ADME, microsome; details: read-out: Stability; how it was run: as §2
[7] = Metabolic stability in mouse liver microsomes assessed as parent compound remaining at 1 uM after 30 mins in presence of NADPH by LC-MS/MS analysis; format: ADME, microsome; details: read-out: Stability; how it was run: as §2
[8] = Permeability of the compound at 10 uM at pH 7.4 after 5 hrs by PAMPA; format: ADME; details: read-out: permeability
How it was run: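 PAMPA. Effective permeability calculated after 5 h. Values are the mean of four determinations.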

[9] = biological target: Voltage-gated inwardly rectifying potassium channel KCNH2 (Homo sapiens, UniProt Q12809); assay: Inhibition of human ERG after 4 hrs by fluorescence polarization assay
How it was run: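 hERG channel binding measured by a fluorescence polarization (Predictor) assay. IC50 obtained by four-parameter non-linear regression.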

[10] = Total AUC in Sprague-Dawley rat at 1 mg/kg, iv by LC-MS/MS analysis; format: ADME, organism-based; design: dose 1 mg/kg, route intravenous, time AUCmax; details: in vivo
How it was run: (§3)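 Rats (n = 4) given 1 mg/kg iv. Vehicle: ethanol 10%, DMSO 10%, Cremophor EL 10%, water 50%, PEG400 30%. Parameters calculated from composite mean plasma concentration–time data, reported as mean ± SD.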

[11] = Clearance in Sprague-Dawley rat at 1 mg/kg, iv by LC-MS/MS analysis; format: ADME, organism-based; details: in vivo; how it was run: as §3
[12] = Volume of distribution at steady state in Sprague-Dawley rat at 1 mg/kg, iv by LC-MS/MS analysis; format: ADME, organism-based; details: in vivo, read-out: Vdss; how it was run: as §3
[13] = Half life in Sprague-Dawley rat at 1 mg/kg, iv by LC-MS/MS analysis; format: ADME, organism-based; details: in vivo; how it was run: as §3
[14] = Cmax in Sprague-Dawley rat at 10 mg/kg, po by LC-MS/MS analysis; format: ADME, organism-based; design: dose 10 mg/kg, route oral; details: in vivo
How it was run: (§4)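 Formulation: ethanol 10%, DMSO 10%, Cremophor EL 10%, […], PEG400 30%. PK parameters taken from composite mean plasma concentration–time profiles, given as mean ± SD.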

[15] = Tmax in Sprague-Dawley rat at 10 mg/kg, po by LC-MS/MS analysis; format: ADME, organism-based; details: in vivo; how it was run: as §4
[16] = Total AUC in Sprague-Dawley rat at 10 mg/kg, po by LC-MS/MS analysis; format: ADME, organism-based; design: dose 10 mg/kg, route oral, time AUCmax; details: in vivo; how it was run: as §4
[17] = Oral bioavailability in Sprague-Dawley rat at 10 mg/kg by LC-MS/MS analysis; format: ADME, organism-based; details: in vivo; how it was run: as §4

CYP2C19, sequence (P33261 whole entry): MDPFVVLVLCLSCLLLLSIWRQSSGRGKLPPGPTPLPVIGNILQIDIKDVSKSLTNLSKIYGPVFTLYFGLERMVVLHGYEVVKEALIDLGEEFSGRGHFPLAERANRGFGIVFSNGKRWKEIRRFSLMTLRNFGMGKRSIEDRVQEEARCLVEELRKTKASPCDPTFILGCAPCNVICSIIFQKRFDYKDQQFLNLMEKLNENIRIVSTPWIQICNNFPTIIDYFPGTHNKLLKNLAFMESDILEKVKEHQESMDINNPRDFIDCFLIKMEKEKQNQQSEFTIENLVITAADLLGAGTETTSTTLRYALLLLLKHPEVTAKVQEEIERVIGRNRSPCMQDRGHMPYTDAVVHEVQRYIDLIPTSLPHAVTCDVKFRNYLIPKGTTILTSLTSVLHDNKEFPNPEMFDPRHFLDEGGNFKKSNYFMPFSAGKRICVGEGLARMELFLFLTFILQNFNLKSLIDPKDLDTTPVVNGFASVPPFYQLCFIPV
CYP2C9, sequence (P11712 whole entry): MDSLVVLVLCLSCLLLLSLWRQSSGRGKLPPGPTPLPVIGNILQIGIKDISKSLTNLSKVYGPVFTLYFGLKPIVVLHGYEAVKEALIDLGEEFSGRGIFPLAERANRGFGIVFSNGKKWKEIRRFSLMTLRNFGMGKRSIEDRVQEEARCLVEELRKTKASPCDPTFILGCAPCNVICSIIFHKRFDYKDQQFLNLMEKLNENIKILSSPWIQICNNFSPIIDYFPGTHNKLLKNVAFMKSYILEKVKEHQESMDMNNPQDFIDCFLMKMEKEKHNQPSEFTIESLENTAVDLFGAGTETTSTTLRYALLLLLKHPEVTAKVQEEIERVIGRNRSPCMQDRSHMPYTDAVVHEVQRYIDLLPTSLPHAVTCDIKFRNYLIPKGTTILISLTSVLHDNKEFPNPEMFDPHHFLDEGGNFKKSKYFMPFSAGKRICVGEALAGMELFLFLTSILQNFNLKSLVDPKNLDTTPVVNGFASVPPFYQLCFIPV
Voltage-gated inwardly rectifying potassium channel KCNH2, sequence (Q12809 whole entry): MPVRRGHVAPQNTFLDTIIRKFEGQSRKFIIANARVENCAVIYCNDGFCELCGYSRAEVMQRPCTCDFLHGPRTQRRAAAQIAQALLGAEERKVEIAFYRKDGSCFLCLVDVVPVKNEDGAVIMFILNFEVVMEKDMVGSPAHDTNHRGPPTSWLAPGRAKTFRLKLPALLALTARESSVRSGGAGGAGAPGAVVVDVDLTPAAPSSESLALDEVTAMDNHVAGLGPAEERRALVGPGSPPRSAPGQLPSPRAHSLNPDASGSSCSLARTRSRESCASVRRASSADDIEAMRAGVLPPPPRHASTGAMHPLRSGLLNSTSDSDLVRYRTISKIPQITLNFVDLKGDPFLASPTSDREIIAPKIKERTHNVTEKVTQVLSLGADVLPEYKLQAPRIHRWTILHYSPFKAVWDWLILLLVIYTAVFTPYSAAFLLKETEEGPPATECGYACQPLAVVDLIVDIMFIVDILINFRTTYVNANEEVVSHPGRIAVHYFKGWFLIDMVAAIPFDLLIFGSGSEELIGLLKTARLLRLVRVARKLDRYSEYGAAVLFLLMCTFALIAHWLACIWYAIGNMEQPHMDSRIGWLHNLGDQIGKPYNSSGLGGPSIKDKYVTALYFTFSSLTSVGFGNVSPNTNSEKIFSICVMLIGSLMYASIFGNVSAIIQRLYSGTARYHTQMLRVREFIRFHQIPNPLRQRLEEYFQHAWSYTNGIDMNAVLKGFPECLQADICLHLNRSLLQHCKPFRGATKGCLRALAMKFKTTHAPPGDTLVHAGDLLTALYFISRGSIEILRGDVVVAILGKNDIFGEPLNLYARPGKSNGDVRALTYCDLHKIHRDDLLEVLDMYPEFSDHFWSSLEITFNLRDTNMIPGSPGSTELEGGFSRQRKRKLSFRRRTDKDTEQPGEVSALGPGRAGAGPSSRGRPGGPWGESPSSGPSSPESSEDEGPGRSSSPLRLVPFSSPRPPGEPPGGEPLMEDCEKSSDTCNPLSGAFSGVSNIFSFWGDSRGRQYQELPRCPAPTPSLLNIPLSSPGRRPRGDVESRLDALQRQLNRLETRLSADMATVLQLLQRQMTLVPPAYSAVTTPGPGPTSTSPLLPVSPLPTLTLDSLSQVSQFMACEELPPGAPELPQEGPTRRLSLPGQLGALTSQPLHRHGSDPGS
CYP2D6, sequence (P10635 whole entry): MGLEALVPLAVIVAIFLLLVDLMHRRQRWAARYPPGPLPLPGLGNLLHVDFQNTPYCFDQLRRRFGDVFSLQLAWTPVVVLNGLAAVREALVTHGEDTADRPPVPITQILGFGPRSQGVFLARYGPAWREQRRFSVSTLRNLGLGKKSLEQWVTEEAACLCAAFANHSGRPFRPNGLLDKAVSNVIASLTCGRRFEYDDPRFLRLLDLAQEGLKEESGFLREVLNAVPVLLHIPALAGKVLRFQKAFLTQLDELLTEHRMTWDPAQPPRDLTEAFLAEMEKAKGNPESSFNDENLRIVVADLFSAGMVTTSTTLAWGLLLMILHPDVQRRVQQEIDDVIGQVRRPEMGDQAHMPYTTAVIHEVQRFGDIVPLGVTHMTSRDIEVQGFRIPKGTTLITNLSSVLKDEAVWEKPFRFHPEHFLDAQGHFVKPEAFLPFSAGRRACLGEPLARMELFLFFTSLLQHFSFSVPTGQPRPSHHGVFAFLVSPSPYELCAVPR
CYP3A4, sequence (P08684 whole entry): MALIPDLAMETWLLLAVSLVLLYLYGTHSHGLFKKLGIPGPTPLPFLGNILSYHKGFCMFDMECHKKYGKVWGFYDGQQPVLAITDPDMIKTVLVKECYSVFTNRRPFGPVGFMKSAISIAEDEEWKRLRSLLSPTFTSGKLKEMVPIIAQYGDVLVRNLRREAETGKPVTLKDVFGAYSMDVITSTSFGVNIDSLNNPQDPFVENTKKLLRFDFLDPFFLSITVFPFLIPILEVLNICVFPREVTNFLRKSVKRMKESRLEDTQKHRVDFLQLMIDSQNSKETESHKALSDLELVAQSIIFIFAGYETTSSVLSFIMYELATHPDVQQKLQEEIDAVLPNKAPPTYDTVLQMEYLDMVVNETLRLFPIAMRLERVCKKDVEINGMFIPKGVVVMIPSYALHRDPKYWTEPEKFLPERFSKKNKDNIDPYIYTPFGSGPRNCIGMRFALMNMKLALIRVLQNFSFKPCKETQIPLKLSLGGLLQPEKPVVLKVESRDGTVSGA

| SMILES | EC50 [1] [nM] | EC50 [2] [nM] | EC50 [3] [nM] | further results |
| --- | --- | --- | --- | --- |
| Cc1cc(SC(Cc2cc(F)c(F)c(F)c2)c2ccc(-c3ccc(F)cc3)cc2)ccc1OCC(=O)O (configuration not stated) | 65 | > 10000 | > 10000 | – |
| Cc1cc(SC(Cc2ccccc2)c2ccc(-c3ccc(C(F)(F)F)cc3)cc2)ccc1OCC(=O)O (configuration not stated) | – | > 10000 | > 10000 | inhibition at 0.25 h, 10 µM (CYP1A2): 1.5%; inhibition at 0.25 h, 10 µM (CYP2C9): 35.5%; inhibition at 0.25 h, 10 µM (CYP2C19): 4.3%; inhibition at 0.25 h, 10 µM (CYP2D6): 0%; inhibition at 0.25 h, 10 µM (CYP3A4): 7.3%; remaining at 0.5 h, 1 µM [4]: 99.8%; remaining at 0.5 h, 1 µM [5]: > 100%; remaining at 0.5 h, 1 µM [6]: > 100%; remaining at 0.5 h, 1 µM [7]: > 100%; Papp at 5 h, 10 µM [8]: 9.54 ×10⁻⁶ cm/s; IC50 [9]: > 10000 nM; AUC [10]: 3830 ng·h/mL; clearance [11]: 4 mL/min/kg; Vd [12]: 1 L/kg; half-life [13]: 3.6 h; Cmax [14]: 2320 ng/mL; Tmax [15]: 4.5 h; AUC [16]: 12500 ng·h/mL; bioavailability [17]: 32.6% |
| Cc1cc(SC(Cc2cc(Cl)ccc2Cl)c2ccc(-c3cc(F)c(F)c(F)c3)cc2)ccc1OCC(=O)O (configuration not stated) | 9.5 | > 10000 | > 10000 | – |
| Cc1cc(SC(Cc2ccccc2)c2ccc(-c3cccc(C(F)(F)F)c3)cc2)ccc1OCC(=O)O (configuration not stated) | 18 | > 10000 | > 10000 | – |
| Cc1cc(SC(Cc2cc(F)ccc2F)c2ccc(-c3cc(F)c(F)c(F)c3)cc2)ccc1OCC(=O)O (configuration not stated) | 6.3 | > 10000 | > 10000 | – |
| Cc1cc(S[C@@H](Cc2ccccc2)c2ccc(-c3ccc(C(F)(F)F)cc3)cc2)ccc1OCC(=O)O | 6.1 | – | – | – |
| Cc1cc(SC(Cc2cc(Cl)ccc2F)c2ccc(-c3cccc(C(F)(F)F)c3)cc2)ccc1OCC(=O)O (configuration not stated) | 5.3 | > 10000 | > 10000 | – |
| Cc1cc(SC(Cc2ccccc2)c2ccc(-c3ccc(F)cc3)cc2)ccc1OCC(=O)O (configuration not stated) | 7 | > 10000 | > 10000 | – |
| Cc1cc(S[C@H](Cc2ccccc2)c2ccc(-c3ccc(C(F)(F)F)cc3)cc2)ccc1OCC(=O)O | 0.7 | – | – | – |
| Cc1cc(SC(Cc2cc(Cl)ccc2F)c2ccc(-c3ccccc3)cc2)ccc1OCC(=O)O (configuration not stated) | 26 | > 10000 | > 10000 | – |
| Cc1cc(SC(Cc2cc(C(F)(F)F)ccc2F)c2ccc(-c3ccc(F)cc3)cc2)ccc1OCC(=O)O (configuration not stated) | 38 | > 10000 | > 10000 | – |

Reference: ChEMBL document CHEMBL4229483, “Synthesis and evaluation of an orally available "Y"-shaped biaryl peroxisome proliferator-activated receptor δ agonist” (Bioorg Med Chem, 2018)
